Results published in ChEMBL document CHEMBL1148554, “Hydroxylated analogues of the orally active broad spectrum antifungal, Sch 51048 (1), and the discovery of posaconazole [Sch 56592; 2 or (S,S)-5]” (2006).
In brackets after ≈: the same amount, converted by molar mass.

Key:
Candida albicans = assay: Antifungal activity against Candida albicans; type: functional
Outline: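 Geometric mean MIC across 26–30 C. albicans strains.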

Aspergillus = assay: Antifungal activity against Aspergillus species; type: functional
Outline: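 Geometric mean MIC across 37 Aspergillus strains: 17 A. fumigatus, 11 A. flavus, 5 A. niger and 4 A. terreus.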

Row | Structure (SMILES) | MIC (Candida albicans) [mg/L] | MIC (Aspergillus) [mg/L]
1 | C[C@@H](O)[C@H](C)n1ncn(-c2ccc(N3CCN(c4ccc(OC[C@@H]5CO[C@@](Cn6cncn6)(c6ccc(F)cc6F)C5)cc4)CC3)cc2)c1=O | < 0.007 | < 0.05
2 | CC[C@H]([C@H](C)O)n1ncn(-c2ccc(N3CCN(c4ccc(OC[C@@H]5CO[C@@](Cn6cncn6)(c6ccc(F)cc6F)C5)cc4)CC3)cc2)c1=O | 0.022 (≈ 0.0314 µM) | < 0.09
3 | CC[C@H]([C@@H](C)O)n1ncn(-c2ccc(N3CCN(c4ccc(OC[C@@H]5CO[C@@](Cn6cncn6)(c6ccc(F)cc6F)C5)cc4)CC3)cc2)c1=O | 0.014 (≈ 0.02 µM) | < 0.077
4 | CC[C@@H]([C@H](C)O)n1ncn(-c2ccc(N3CCN(c4ccc(OC[C@@H]5CO[C@@](Cn6cncn6)(c6ccc(F)cc6F)C5)cc4)CC3)cc2)c1=O [POSACONAZOLE] | 0.018 (≈ 0.0257 µM) | < 0.048
5 | C[C@H]([C@@H](C)O)n1ncn(-c2ccc(N3CCN(c4ccc(OC[C@@H]5CO[C@@](Cn6cncn6)(c6ccc(F)cc6F)C5)cc4)CC3)cc2)c1=O | < 0.006 | 0.09 (≈ 0.131 µM)
6 | CC[C@@H]([C@@H](C)O)n1ncn(-c2ccc(N3CCN(c4ccc(OC[C@@H]5CO[C@@](Cn6cncn6)(c6ccc(F)cc6F)C5)cc4)CC3)cc2)c1=O (mixture of isomers) | 0.019 | < 0.086
7 | C[C@H](O)[C@H](C)n1ncn(-c2ccc(N3CCN(c4ccc(OC[C@@H]5CO[C@@](Cn6cncn6)(c6ccc(F)cc6F)C5)cc4)CC3)cc2)c1=O | 0.02 (≈ 0.0291 µM) | 0.06 (≈ 0.0874 µM)
8 | C[C@H](O)[C@@H](C)n1ncn(-c2ccc(N3CCN(c4ccc(OC[C@@H]5CO[C@@](Cn6cncn6)(c6ccc(F)cc6F)C5)cc4)CC3)cc2)c1=O | 0.03 (≈ 0.0437 µM) | 0.08 (≈ 0.116 µM)
